# Activity calls are given as the source filed them. The rule behind the calls is not given here. Square brackets hold non-standard residues; d marks the D form. Peptide text beside a SMILES is read from it. Bip(2'-Et-4'-OMe) = CCc1cc(OC)ccc1-c1ccc(C[C@H](N)C(=O)O)cc1; Bip(2'-Me) = Cc1ccccc1-c1ccc(C[C@H](N)C(=O)O)cc1; αMeF = C[C@](N)(Cc1ccccc1)C(=O)O; Aib = CC(C)(N)C(=O)O
# Target: T1, Glucagon-like peptide 1 receptor (Homo sapiens, UniProt P43220)
# Assay: Agonist activity at human GLP1R expressed in CHO cells assessed as stimulation of intracellular [3H]cAMP accumulation after 30 mins by scintillation proximity assay
# Type: functional, cell-based
# How it was run: (§1)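 CHO cells stably expressing human or mouse GLP-1R, grown in F-12 with 10% FBS plus Geneticin (0.4 mg/mL human, 1 mg/mL mouse), plated 2×10^4/well overnight. Half-log dilutions made in DMSO, then in DPBS with 0.1 mM IBMX and 0.05% BSA (final 1% DMSO). Cells exposed 30 min. cAMP read by SPA and converted to pmol via standard curve. Duplicates, at least three separate runs.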
# T1 sequence (P43220 whole entry): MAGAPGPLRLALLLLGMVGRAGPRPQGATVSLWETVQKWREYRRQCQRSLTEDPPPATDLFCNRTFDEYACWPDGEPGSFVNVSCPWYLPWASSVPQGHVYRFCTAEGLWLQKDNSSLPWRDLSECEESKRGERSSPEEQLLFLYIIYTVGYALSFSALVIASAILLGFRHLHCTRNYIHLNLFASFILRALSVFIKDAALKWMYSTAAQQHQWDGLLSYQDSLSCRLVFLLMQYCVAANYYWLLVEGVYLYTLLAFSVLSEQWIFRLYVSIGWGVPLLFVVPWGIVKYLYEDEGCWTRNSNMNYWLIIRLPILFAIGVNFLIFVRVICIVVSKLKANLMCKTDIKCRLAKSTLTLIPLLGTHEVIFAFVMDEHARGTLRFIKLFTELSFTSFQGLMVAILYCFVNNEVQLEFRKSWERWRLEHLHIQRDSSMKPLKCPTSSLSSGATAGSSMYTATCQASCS
row,SMILES,EC50 [µM]
1,C[C@H](NC(=O)[C@@H](N)Cc1cnc[nH]1)C(=O)N[C@@H](CCC(=O)O)C(=O)NCC(=O)N[C@H](C(=O)N[C@@H](Cc1ccccc1)C(=O)N[C@H](C(=O)N[C@@H](CO)C(=O)N[C@@H](CC(=O)O)C(=O)N[C@@H](Cc1ccc(-c2ccccc2)cc1)C(=O)N[C@@H](Cc1ccc(-c2ccccc2)cc1)C(=O)O)[C@@H](C)O)[C@@H](C)O,> 10
2,CCc1cc(OC)ccc1-c1ccc(C[C@H](NC(=O)[C@H](CC(=O)O)NC(=O)[C@H](CO)NC(=O)[C@@H](NC(=O)[C@H](Cc2ccccc2)NC(=O)[C@@H](NC(=O)CNC(=O)[C@H](CCC(=O)O)NC(=O)[C@H](C)NC(=O)[C@@H](N)Cc2cnc[nH]2)[C@@H](C)O)[C@@H](C)O)C(=O)N[C@@H](Cc2ccc(-c3ccccc3C)cc2)C(N)=O)cc1,0.007
3,Cc1ccc(-c2ccc(C[C@H](NC(=O)[C@H](Cc3ccc(-c4ccccc4)cc3)NC(=O)[C@H](CC(=O)O)NC(=O)[C@H](CO)NC(=O)[C@@H](NC(=O)[C@H](Cc3ccccc3)NC(=O)[C@@H](NC(=O)CNC(=O)[C@H](CCC(=O)O)NC(=O)[C@H](C)NC(=O)[C@@H](N)Cc3cnc[nH]3)[C@@H](C)O)[C@@H](C)O)C(N)=O)cc2)cc1,0.27
4,Cc1cccc(-c2ccc(C[C@H](NC(=O)[C@H](Cc3ccc(-c4ccccc4)cc3)NC(=O)[C@H](CC(=O)O)NC(=O)[C@H](CO)NC(=O)[C@@H](NC(=O)[C@H](Cc3ccccc3)NC(=O)[C@@H](NC(=O)CNC(=O)[C@H](CCC(=O)O)NC(=O)[C@H](C)NC(=O)[C@@H](N)Cc3cnc[nH]3)[C@@H](C)O)[C@@H](C)O)C(N)=O)cc2)c1,0.215
5,C[C@H](NC(=O)[C@@H](N)Cc1cnc[nH]1)C(=O)N[C@@H](CCC(=O)O)C(=O)NCC(=O)N[C@H](C(=O)N[C@@H](Cc1ccccc1)C(=O)N[C@H](C(=O)N[C@@H](CO)C(=O)N[C@@H](CC(=O)O)C(=O)N[C@@H](Cc1ccc(-c2ccccc2)cc1)C(=O)N[C@@H](Cc1ccc(-c2ccccc2)cc1)C(=O)N[C@@H](Cc1ccc(-c2ccccc2)cc1)C(N)=O)[C@@H](C)O)[C@@H](C)O,0.787
6,COc1ccc(-c2ccc(C[C@H](NC(=O)[C@H](Cc3ccc(-c4ccccc4)cc3)NC(=O)[C@H](CC(=O)O)NC(=O)[C@H](CO)NC(=O)[C@@H](NC(=O)[C@H](Cc3ccccc3)NC(=O)[C@@H](NC(=O)CNC(=O)[C@H](CCC(=O)O)NC(=O)[C@H](C)NC(=O)[C@@H](N)Cc3cnc[nH]3)[C@@H](C)O)[C@@H](C)O)C(N)=O)cc2)cc1,0.39
7,C[C@H](NC(=O)[C@@H](N)Cc1cnc[nH]1)C(=O)N[C@@H](CCC(=O)O)C(=O)NCC(=O)N[C@H](C(=O)N[C@@H](Cc1ccccc1)C(=O)N[C@H](C(=O)N[C@@H](CO)C(=O)N[C@@H](CC(=O)O)C(=O)N[C@@H](Cc1ccc(-c2ccccc2)cc1)C(=O)N[C@@H](Cc1ccc(-c2ccc(F)cc2)cc1)C(N)=O)[C@@H](C)O)[C@@H](C)O,0.43
8,CCc1ccccc1-c1ccc(C[C@H](NC(=O)[C@H](CC(=O)O)NC(=O)[C@H](CO)NC(=O)[C@@H](NC(=O)[C@H](Cc2ccccc2)NC(=O)[C@@H](NC(=O)CNC(=O)[C@H](CCC(=O)O)NC(=O)[C@H](C)NC(=O)[C@@H](N)Cc2cnc[nH]2)[C@@H](C)O)[C@@H](C)O)C(=O)N[C@@H](Cc2ccc(-c3ccccc3)cc2)C(N)=O)cc1,0.027
9,C[C@H](NC(=O)[C@@H](N)Cc1cnc[nH]1)C(=O)N[C@@H](CCC(=O)O)C(=O)NCC(=O)N[C@H](C(=O)N[C@@H](Cc1ccccc1)C(=O)N[C@H](C(=O)N[C@@H](CO)C(=O)N[C@@H](CC(=O)O)C(=O)N[C@@H](Cc1ccc(-c2ccccc2)cc1)C(=O)N[C@@H](Cc1ccc(-c2ccccc2)cc1)C(N)=O)[C@@H](C)O)[C@@H](C)O,0.545
10,C[C@H](NC(=O)[C@@H](N)Cc1cnc[nH]1)C(=O)N[C@@H](CCC(=O)O)C(=O)NCC(=O)N[C@H](C(=O)N[C@@H](Cc1ccccc1)C(=O)N[C@H](C(=O)N[C@@H](CO)C(=O)N[C@@H](CC(=O)O)C(=O)N[C@@H](Cc1ccc(-c2ccccc2)cc1)C(N)=O)[C@@H](C)O)[C@@H](C)O,> 10
11,CCc1cc(OC)ccc1-c1ccc(C[C@H](NC(=O)[C@H](CC(=O)O)NC(=O)[C@H](CO)NC(=O)[C@@H](NC(=O)[C@](C)(Cc2ccccc2)NC(=O)[C@@H](NC(=O)CNC(=O)[C@H](CCC(=O)O)NC(=O)[C@H](C)NC(=O)[C@@H](N)Cc2cnc[nH]2)[C@@H](C)O)[C@@H](C)O)C(=O)N[C@@H](Cc2ccc(-c3ccccc3C)cc2)C(N)=O)cc1 (H-HAEGT[αMeF]TSD[Bip(2'-Et-4'-OMe)][Bip(2'-Me)]-NH2),0.0024
12,CCc1cc(OC)ccc1-c1ccc(C[C@H](NC(=O)[C@H](CC(=O)O)NC(=O)[C@H](CO)NC(=O)[C@@H](NC(=O)[C@](C)(Cc2ccccc2)NC(=O)[C@@H](NC(=O)CNC(=O)[C@H](CCC(=O)O)NC(=O)C(C)(C)NC(=O)[C@@H](N)Cc2cnc[nH]2)[C@@H](C)O)[C@@H](C)O)C(=O)N[C@@H](Cc2ccc(-c3ccccc3C)cc2)C(N)=O)cc1 (H-H[Aib]EGT[αMeF]TSD[Bip(2'-Et-4'-OMe)][Bip(2'-Me)]-NH2),0.00028

# The next lines start with the values.
row,EC50 [µM],SMILES
1,0.48,Cc1ccccc1-c1ccc(C[C@H](NC(=O)[C@H](Cc2ccc(-c3ccccc3)cc2)NC(=O)[C@H](CC(=O)O)NC(=O)[C@H](CO)NC(=O)[C@@H](NC(=O)[C@H](Cc2ccccc2)NC(=O)[C@@H](NC(=O)CNC(=O)[C@H](CCC(=O)O)NC(=O)[C@H](C)NC(=O)[C@@H](N)Cc2cnc[nH]2)[C@@H](C)O)[C@@H](C)O)C(N)=O)cc1
2,0.148,Cc1ccccc1-c1ccc(C[C@H](NC(=O)[C@H](Cc2ccc(-c3ccccc3C)cc2)NC(=O)[C@H](CC(=O)O)NC(=O)[C@H](CO)NC(=O)[C@@H](NC(=O)[C@H](Cc2ccccc2)NC(=O)[C@@H](NC(=O)CNC(=O)[C@H](CCC(=O)O)NC(=O)[C@H](C)NC(=O)[C@@H](N)Cc2cnc[nH]2)[C@@H](C)O)[C@@H](C)O)C(N)=O)cc1
3,0.095,Cc1ccc(-c2ccc(C[C@H](NC(=O)[C@H](Cc3ccc(-c4ccccc4C)cc3)NC(=O)[C@H](CC(=O)O)NC(=O)[C@H](CO)NC(=O)[C@@H](NC(=O)[C@H](Cc3ccccc3)NC(=O)[C@@H](NC(=O)CNC(=O)[C@H](CCC(=O)O)NC(=O)[C@H](C)NC(=O)[C@@H](N)Cc3cnc[nH]3)[C@@H](C)O)[C@@H](C)O)C(N)=O)cc2)cc1
4,0.087,Cc1cccc(-c2ccc(C[C@H](NC(=O)[C@H](Cc3ccc(-c4ccccc4C)cc3)NC(=O)[C@H](CC(=O)O)NC(=O)[C@H](CO)NC(=O)[C@@H](NC(=O)[C@H](Cc3ccccc3)NC(=O)[C@@H](NC(=O)CNC(=O)[C@H](CCC(=O)O)NC(=O)[C@H](C)NC(=O)[C@@H](N)Cc3cnc[nH]3)[C@@H](C)O)[C@@H](C)O)C(N)=O)cc2)c1
5,0.022,CCc1ccccc1-c1ccc(C[C@H](NC(=O)[C@H](CC(=O)O)NC(=O)[C@H](CO)NC(=O)[C@@H](NC(=O)[C@H](Cc2ccccc2)NC(=O)[C@@H](NC(=O)CNC(=O)[C@H](CCC(=O)O)NC(=O)[C@H](C)NC(=O)[C@@H](N)Cc2cnc[nH]2)[C@@H](C)O)[C@@H](C)O)C(=O)N[C@@H](Cc2ccc(-c3ccccc3C)cc2)C(N)=O)cc1
6,0.093,CCCc1ccccc1-c1ccc(C[C@H](NC(=O)[C@H](CC(=O)O)NC(=O)[C@H](CO)NC(=O)[C@@H](NC(=O)[C@H](Cc2ccccc2)NC(=O)[C@@H](NC(=O)CNC(=O)[C@H](CCC(=O)O)NC(=O)[C@H](C)NC(=O)[C@@H](N)Cc2cnc[nH]2)[C@@H](C)O)[C@@H](C)O)C(=O)N[C@@H](Cc2ccc(-c3ccccc3C)cc2)C(N)=O)cc1
7,0.035,COc1ccc(-c2ccc(C[C@H](NC(=O)[C@H](CC(=O)O)NC(=O)[C@H](CO)NC(=O)[C@@H](NC(=O)[C@H](Cc3ccccc3)NC(=O)[C@@H](NC(=O)CNC(=O)[C@H](CCC(=O)O)NC(=O)[C@H](C)NC(=O)[C@@H](N)Cc3cnc[nH]3)[C@@H](C)O)[C@@H](C)O)C(=O)N[C@@H](Cc3ccc(-c4ccccc4C)cc3)C(N)=O)cc2)c(C)c1
8,0.965,COc1cccc(-c2ccc(C[C@H](NC(=O)[C@H](CC(=O)O)NC(=O)[C@H](CO)NC(=O)[C@@H](NC(=O)[C@H](Cc3ccccc3)NC(=O)[C@@H](NC(=O)CNC(=O)[C@H](CCC(=O)O)NC(=O)[C@H](C)NC(=O)[C@@H](N)Cc3cnc[nH]3)[C@@H](C)O)[C@@H](C)O)C(=O)N[C@@H](Cc3ccc(-c4ccccc4C)cc3)C(N)=O)cc2)c1

# Target: T1, Glucagon-like peptide 1 receptor
# Assay: Agonist activity at human GLP1R expressed in CHO cells assessed as stimulation of intracellular [3H]cAMP accumulation at 1 to 100 nM after 30 mins by scintillation proximity assay in presence of GLP1R antagonist truncated exendin-4(9-39)
# Type: functional, cell-based
# How it was run: as §1
row,Activity,SMILES
1,inactive,C[C@H](NC(=O)[C@@H](N)Cc1cnc[nH]1)C(=O)N[C@@H](CCC(=O)O)C(=O)NCC(=O)N[C@H](C(=O)N[C@@H](Cc1ccccc1)C(=O)N[C@H](C(=O)N[C@@H](CO)C(=O)N[C@@H](CC(=O)O)C(=O)N[C@@H](Cc1ccc(-c2ccccc2)cc1)C(=O)N[C@@H](Cc1ccc(-c2ccccc2)cc1)C(N)=O)[C@@H](C)O)[C@@H](C)O

# Target: T1, Glucagon-like peptide 1 receptor
# Assay: Displacement of [125I]GLP1 from human GLP1R expressed in CHO cells
# Type: cell-based
row,Activity,SMILES
1,Active,C[C@H](NC(=O)[C@@H](N)Cc1cnc[nH]1)C(=O)N[C@@H](CCC(=O)O)C(=O)NCC(=O)N[C@H](C(=O)N[C@@H](Cc1ccccc1)C(=O)N[C@H](C(=O)N[C@@H](CO)C(=O)N[C@@H](CC(=O)O)C(=O)N[C@@H](Cc1ccc(-c2ccccc2)cc1)C(=O)N[C@@H](Cc1ccc(-c2ccccc2)cc1)C(N)=O)[C@@H](C)O)[C@@H](C)O
